Test results: ChEMBL document CHEMBL3779824, “Design and synthesis of novel chalcones as potent selective monoamine oxidase-B inhibitors” (Eur J Med Chem, 2016); call rule not given here

What was measured:
[1] = molecular target: T1, Amine oxidase [flavin-containing] A (Homo sapiens, UniProt P21397); assay: Inhibition of recombinant human MAOA expressed in baculovirus infected BTI insect cell microsomes at 10 uM using MMTP as substrate preincubated for 5 mins followed by substrate addition by spectrophotometric analysis
T1 sequence (P21397 whole entry): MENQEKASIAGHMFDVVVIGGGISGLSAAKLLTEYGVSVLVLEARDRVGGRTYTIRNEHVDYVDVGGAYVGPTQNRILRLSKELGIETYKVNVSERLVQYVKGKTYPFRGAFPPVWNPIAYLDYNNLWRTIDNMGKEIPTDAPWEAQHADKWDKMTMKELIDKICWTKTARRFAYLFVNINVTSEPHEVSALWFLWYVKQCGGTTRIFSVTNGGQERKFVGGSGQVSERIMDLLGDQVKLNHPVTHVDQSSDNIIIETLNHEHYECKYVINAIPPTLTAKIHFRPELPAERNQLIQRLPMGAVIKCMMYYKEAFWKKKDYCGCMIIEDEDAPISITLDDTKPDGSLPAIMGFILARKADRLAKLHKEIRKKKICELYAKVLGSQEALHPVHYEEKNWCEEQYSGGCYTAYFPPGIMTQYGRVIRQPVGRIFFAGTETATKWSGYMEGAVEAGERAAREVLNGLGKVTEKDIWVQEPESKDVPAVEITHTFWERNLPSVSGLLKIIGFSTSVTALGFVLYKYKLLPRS
In short: (§1)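 Insect-cell microsomes carrying recombinant human enzyme (25 µg per assay) in 0.1 M potassium phosphate. Incubated with inhibitor at 10 µM final (DMSO 3.3% v/v final) for 5 min at 37 °C. Started with MMTP at 0.15 mM. Absorbance increase followed at 420 nm at 37 °C, with v0 from ε 25000 M-1 cm-1. Activity given as a ratio to a DMSO-only control (100%).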

[2] = molecular target: T2, Amine oxidase [flavin-containing] B (Homo sapiens, UniProt P27338); assay: Inhibition of recombinant human MAOB expressed in baculovirus infected BTI insect cell microsomes at 10 uM using MMTP as substrate preincubated for 5 mins followed by substrate addition by spectrophotometric analysis; in short: as §1
T2 sequence (P27338 whole entry): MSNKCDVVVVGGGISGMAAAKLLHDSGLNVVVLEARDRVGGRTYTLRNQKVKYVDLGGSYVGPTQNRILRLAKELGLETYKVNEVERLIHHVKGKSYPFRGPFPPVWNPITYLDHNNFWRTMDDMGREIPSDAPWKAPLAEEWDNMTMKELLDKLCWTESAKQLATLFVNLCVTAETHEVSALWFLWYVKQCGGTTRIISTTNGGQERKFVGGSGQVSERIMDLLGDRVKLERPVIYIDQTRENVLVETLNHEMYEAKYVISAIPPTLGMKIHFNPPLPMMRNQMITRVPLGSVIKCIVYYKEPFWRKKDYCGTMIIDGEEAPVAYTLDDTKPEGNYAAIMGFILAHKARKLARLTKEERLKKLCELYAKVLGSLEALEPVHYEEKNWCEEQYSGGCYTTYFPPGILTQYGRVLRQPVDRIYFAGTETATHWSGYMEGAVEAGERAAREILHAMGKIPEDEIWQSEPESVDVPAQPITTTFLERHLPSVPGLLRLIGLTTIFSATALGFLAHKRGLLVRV

[3] = molecular target: T2, Amine oxidase [flavin-containing] B; assay: Inhibition of recombinant human MAOB expressed in baculovirus infected BTI insect cell microsomes using MMTP as substrate preincubated for 5 mins followed by substrate addition by spectrophotometric analysis
In short: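 MAO-B in insect-cell microsomes, 25 µg in 0.1 M potassium phosphate with 3.3% v/v DMSO final. Preincubated with inhibitor for 5 min at 37 °C, then MMTP added at 0.15 mM. Absorbance read at 420 nm at 37 °C. Remaining activity relative to the DMSO control was fitted against log10[I] to a dose-response curve for IC50. Mean ± SEM of two experiments.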

[4] = molecular target: T2, Amine oxidase [flavin-containing] B; assay: Competitive inhibition of human MAOB overexpressed in Pichia pastoris using MMTP as substrate preincubated for 5 mins followed by substrate addition by UV/vis spectrophotometric analysis
In short: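 Purified recombinant human MAO-B in reaction buffer containing 0.25% v/v reduced Triton X-100. MMTP assay read at 420 nm in quartz cuvettes under aerobic conditions at 25 °C. MMTP was varied from 0.07 to 2.00 mM and inhibitor from 3 to 40 µM. Apparent kcat (v0/[E]) was plotted against substrate and fitted to competitive, uncompetitive and noncompetitive models to give Ki.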

[5] = molecular target: T2, Amine oxidase [flavin-containing] B; assay: Time-dependent inhibition of recombinant human MAOB expressed in baculovirus infected BTI insect cell microsomes at IC50 using MMTP as substrate preincubated for 5 mins followed by substrate addition measured after 5 to 60 mins by spectrophotometric analysis
In short: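 Microsomal human MAO-B was preincubated with inhibitor at 0.55 µM final for 5, 15, 30 or 60 min. Residual activity was then measured in the MMTP assay (420 nm, 37 °C). Rates expressed as apparent kcat (min-1); SEM from two replicates.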

Row | SMILES | inhibition at 10 µM [1] [%] | inhibition at 10 µM [2] [%] | IC50 [3] [nM] | Ki [4] [nM] | TDI [5]
1 | O=C(/C=C/c1cccc2c1OCO2)c1cccc(OC(F)(F)F)c1 | 0 | 88 | 1510 | 2360 | –
2 | O=C(/C=C/c1cccc2c1OCO2)c1cccc(C(F)(F)F)c1 | 16 | 96 | 550 | 780 | Not Active
3 | COc1cccc(/C=C/C(=O)c2cccc(OC(F)(F)F)c2)c1OC | 0 | 41 | – | – | –
4 | COc1cccc(/C=C/C(=O)c2ccccc2C(F)(F)F)c1OC | 0 | 27 | – | – | –
5 | CSc1ccc(C(=O)/C=C/c2cccc3c2OCO3)cc1 | 0 | 86 | 950 | 550 | –
6 | COc1cccc(/C=C/C(=O)c2cccc(C(F)(F)F)c2)c1OC | 0 | 63 | 4490 | – | –
7 | COc1cccc(/C=C/C(=O)c2ccc(SC)cc2)c1OC | 0 | 36 | – | – | –
8 | CS(=O)(=O)c1ccc(C(=O)/C=C/c2cccc3c2OCO3)cc1 | 0 | 93 | 1000 | 720 | –
9 | O=C(/C=C/c1cccc2c1OCO2)c1ccccc1C(F)(F)F | – | 7 | – | – | –
10 | COc1cccc(/C=C/C(=O)c2ccc(S(C)(=O)=O)cc2)c1OC | 0 | 90 | 1970 | 1150 | –
